What was measured:
Type in all cases: ADME
[1] = molecular target: T1, Solute carrier family 15 member 1 (Rattus norvegicus, UniProt P51574); test: Drug uptake in Pichia pastoris GS115 expressing rat recombinant PEPT1 at 5 uM after 30s by dual-channel liquid scintillation counting analysis in presence of cephalothin relative to control; conditions: 0.5 min
T1 sequence (P51574 whole entry): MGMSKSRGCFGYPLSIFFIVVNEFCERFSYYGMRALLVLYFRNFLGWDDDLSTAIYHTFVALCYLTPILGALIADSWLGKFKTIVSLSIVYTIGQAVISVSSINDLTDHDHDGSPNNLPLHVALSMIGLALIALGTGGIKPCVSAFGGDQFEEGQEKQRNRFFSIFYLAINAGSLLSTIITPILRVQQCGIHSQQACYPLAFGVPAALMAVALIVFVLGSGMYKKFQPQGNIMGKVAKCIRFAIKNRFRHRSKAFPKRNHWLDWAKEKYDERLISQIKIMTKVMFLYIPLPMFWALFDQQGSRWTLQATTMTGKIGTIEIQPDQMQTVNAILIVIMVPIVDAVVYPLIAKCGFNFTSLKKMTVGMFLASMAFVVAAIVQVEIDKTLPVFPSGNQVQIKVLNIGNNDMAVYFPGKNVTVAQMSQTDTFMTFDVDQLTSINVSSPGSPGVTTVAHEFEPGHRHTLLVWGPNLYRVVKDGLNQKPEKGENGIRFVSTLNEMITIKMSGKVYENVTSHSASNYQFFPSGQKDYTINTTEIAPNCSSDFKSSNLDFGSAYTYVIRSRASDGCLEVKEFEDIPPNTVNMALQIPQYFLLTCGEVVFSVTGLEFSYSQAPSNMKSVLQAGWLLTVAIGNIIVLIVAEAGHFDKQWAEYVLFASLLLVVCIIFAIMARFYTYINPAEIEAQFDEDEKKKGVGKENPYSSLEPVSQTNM
Outline: (§1)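 Rat PEPT1 (pPIC3.5K-rPept1) in GS115 His+Mut+ transformant, methanol-induced 20-24 hr in BMMY at 30°C, washed into 100 mM potassium phosphate pH 6.5. [3H]GlySar final 5.0 µM with inhibitor at 10 mM, 30 sec at 24°C. Counts taken by liquid scintillation after 24 hr standing. Values are vector-subtracted and given as % of buffer control. Mean ± SE, n=3.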

[2] = molecular target: T2, Solute carrier family 15 member 1 (Homo sapiens, UniProt P46059); test: Drug uptake in Pichia pastoris GS115 expressing human recombinant PEPT1 at 5 uM after 30s by dual-channel liquid scintillation counting analysis in presence of glycine relative to control; conditions: 0.5 min
T2 sequence (P46059 whole entry): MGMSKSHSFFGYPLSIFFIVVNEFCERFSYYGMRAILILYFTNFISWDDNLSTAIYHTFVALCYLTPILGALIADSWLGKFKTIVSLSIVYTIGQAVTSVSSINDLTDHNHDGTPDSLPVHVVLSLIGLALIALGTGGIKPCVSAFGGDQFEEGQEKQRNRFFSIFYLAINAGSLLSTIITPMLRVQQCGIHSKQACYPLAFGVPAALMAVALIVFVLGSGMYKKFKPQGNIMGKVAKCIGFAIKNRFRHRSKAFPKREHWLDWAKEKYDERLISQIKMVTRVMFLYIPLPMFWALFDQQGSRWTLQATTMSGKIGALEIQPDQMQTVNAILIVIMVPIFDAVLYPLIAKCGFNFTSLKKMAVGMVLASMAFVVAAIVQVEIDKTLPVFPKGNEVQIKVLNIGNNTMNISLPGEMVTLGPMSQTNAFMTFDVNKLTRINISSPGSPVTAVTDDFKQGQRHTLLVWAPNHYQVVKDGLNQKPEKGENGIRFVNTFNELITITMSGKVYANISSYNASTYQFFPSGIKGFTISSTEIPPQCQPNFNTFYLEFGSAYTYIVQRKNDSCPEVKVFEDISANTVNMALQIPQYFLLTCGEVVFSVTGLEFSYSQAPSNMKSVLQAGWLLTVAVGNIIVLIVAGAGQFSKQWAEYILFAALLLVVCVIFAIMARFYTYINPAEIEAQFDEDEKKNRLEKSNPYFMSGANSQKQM
Outline: (§2)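 [3H]GlySar 5.0 µM final, 30-s uptake at 24°C in 100 mM potassium phosphate pH 6.5, with or without a potential inhibitor at 10 mM. Cells are methanol-induced transformants. Values are vector-subtracted and expressed as percent of buffer control. Mean ± SE (n=3). ANOVA with Dunnett's test.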

[3] = molecular target: T1, Solute carrier family 15 member 1; test: Drug uptake in Pichia pastoris GS115 expressing rat recombinant PEPT1 at 5 uM after 30s by dual-channel liquid scintillation counting analysis in presence of cephapirin relative to control; conditions: 0.5 min; outline: as §1
[4] = molecular target: T3, Solute carrier family 15 member 1 (Mus musculus, UniProt Q9JIP7); test: Drug uptake in Pichia pastoris GS115 expressing mouse recombinant PEPT1 at 5 uM after 30s by dual-channel liquid scintillation counting analysis in presence of elacridar relative to control; conditions: 0.5 min; outline: as §2
T3 sequence (Q9JIP7 whole entry): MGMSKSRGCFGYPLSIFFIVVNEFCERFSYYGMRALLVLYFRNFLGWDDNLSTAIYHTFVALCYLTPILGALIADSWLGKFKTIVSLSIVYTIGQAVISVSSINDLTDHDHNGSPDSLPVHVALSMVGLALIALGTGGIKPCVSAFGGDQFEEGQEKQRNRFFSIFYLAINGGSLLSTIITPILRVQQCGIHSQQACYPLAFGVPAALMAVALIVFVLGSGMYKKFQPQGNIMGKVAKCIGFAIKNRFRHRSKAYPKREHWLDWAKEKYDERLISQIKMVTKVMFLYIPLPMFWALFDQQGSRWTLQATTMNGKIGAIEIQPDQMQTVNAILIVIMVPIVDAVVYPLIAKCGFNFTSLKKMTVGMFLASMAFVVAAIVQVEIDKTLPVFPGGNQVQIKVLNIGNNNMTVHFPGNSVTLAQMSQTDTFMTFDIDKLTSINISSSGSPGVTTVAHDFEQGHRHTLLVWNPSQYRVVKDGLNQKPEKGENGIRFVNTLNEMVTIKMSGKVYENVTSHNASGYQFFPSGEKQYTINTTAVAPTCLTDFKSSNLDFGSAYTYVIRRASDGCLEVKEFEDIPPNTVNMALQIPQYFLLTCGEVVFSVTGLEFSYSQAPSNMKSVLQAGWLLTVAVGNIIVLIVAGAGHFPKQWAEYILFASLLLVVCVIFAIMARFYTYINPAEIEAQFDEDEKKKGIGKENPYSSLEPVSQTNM

[5] = molecular target: T3, Solute carrier family 15 member 1; test: Drug uptake in Pichia pastoris GS115 expressing mouse recombinant PEPT1 at 5 uM after 30s by dual-channel liquid scintillation counting analysis in presence of cefadroxil relative to control; conditions: 0.5 min; outline: as §2
[6] = molecular target: T3, Solute carrier family 15 member 1; test: Drug uptake in Pichia pastoris GS115 expressing mouse recombinant PEPT1 at 5 uM after 30s by dual-channel liquid scintillation counting analysis in presence of valacyclovir relative to control; conditions: in vivo, 0.5 min; outline: as §2
[7] = molecular target: T2, Solute carrier family 15 member 1; test: Drug uptake in Pichia pastoris GS115 expressing human recombinant PEPT1 at 5 uM after 30s by dual-channel liquid scintillation counting analysis in presence of elacridar relative to control; conditions: 0.5 min; outline: as §2
[8] = molecular target: T1, Solute carrier family 15 member 1; test: Drug uptake in Pichia pastoris GS115 expressing rat recombinant PEPT1 at 5 uM after 30s by dual-channel liquid scintillation counting analysis in presence of cefazolin relative to control; conditions: 0.5 min; outline: as §1

Drug uptake [1]: 119% | Drug uptake [2]: 130% | Drug uptake [3]: 122% | Drug uptake [4]: 89.3% | Drug uptake [5]: 16.7% | Drug uptake [6]: 4.5% | Drug uptake [7]: 100% | Drug uptake [8]: 93.7%
Structure (SMILES): [3H]C(C(=O)O)N(C)C(=O)CN (stereo not drawn)

Reference: ChEMBL document CHEMBL3526053, “Species-dependent uptake of glycylsarcosine but not oseltamivir in Pichia pastoris expressing the rat, mouse, and human intestinal peptide transporter PEPT1” (Drug Metab Dispos, 2012)
